Data: ChEMBL document CHEMBL1138658, “Novel 2-aminotetralin and 3-aminochroman derivatives as selective serotonin 5-HT7 receptor agonists and antagonists” (J Med Chem, 2004)

Columns and labels:
[1] = target: 5-hydroxytryptamine receptor 2A (Rattus norvegicus, UniProt P14842); test: Inhibition of [3H]- Ketanserin binding to rat cortex 5-HT2A receptor
[2] = target: T1, Adrenergic receptor alpha-2 (Rattus norvegicus, UniProt P22086+P19328+P22909); test: Inhibition of [3H]RX-821002 binding to rat cortex Alpha 2 receptor
T1 sequence (P22086 whole entry): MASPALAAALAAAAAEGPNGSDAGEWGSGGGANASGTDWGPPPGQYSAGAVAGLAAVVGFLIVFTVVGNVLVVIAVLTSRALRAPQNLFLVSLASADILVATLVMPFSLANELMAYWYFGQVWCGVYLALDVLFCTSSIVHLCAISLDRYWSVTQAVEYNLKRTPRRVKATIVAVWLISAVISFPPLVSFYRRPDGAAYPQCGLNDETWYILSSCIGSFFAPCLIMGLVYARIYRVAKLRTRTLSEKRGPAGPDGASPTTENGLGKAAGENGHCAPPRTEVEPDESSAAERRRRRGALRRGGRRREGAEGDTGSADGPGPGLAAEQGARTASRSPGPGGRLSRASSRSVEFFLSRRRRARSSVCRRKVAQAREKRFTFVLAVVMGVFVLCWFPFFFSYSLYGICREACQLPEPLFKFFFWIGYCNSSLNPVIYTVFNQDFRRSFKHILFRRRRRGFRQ
T1 sequence (P19328 whole entry): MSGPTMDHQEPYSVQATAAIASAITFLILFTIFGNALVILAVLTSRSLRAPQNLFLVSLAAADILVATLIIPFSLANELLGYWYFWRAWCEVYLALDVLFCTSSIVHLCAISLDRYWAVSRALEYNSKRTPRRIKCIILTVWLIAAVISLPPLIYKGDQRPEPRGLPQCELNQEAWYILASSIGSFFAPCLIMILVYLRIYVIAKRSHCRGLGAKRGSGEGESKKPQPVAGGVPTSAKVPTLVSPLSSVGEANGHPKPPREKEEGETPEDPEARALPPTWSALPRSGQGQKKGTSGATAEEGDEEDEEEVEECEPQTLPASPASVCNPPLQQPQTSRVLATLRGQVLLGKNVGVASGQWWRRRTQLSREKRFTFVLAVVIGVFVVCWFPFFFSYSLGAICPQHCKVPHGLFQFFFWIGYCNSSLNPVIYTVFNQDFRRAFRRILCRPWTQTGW
T1 sequence (P22909 whole entry): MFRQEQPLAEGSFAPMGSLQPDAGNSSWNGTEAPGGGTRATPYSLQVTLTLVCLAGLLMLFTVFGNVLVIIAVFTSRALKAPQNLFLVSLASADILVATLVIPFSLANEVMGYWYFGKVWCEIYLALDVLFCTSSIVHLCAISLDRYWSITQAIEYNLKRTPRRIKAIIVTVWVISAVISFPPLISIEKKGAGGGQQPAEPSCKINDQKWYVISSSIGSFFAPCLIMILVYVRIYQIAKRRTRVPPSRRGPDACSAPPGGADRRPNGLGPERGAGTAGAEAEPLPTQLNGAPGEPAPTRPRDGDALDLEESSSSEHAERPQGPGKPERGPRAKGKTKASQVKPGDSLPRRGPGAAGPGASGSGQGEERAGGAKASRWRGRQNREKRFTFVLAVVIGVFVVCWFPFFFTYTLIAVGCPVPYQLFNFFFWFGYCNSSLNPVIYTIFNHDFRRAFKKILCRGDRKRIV

D(1A) dopamine receptor = D(1A) dopamine receptor (Rattus norvegicus, UniProt P18901); test: Inhibition of [3H]SCH-23390 binding to rat striatum Dopamine receptor 1; assay type: tissue-based
Chain of D(1A) dopamine receptor (P18901 whole entry): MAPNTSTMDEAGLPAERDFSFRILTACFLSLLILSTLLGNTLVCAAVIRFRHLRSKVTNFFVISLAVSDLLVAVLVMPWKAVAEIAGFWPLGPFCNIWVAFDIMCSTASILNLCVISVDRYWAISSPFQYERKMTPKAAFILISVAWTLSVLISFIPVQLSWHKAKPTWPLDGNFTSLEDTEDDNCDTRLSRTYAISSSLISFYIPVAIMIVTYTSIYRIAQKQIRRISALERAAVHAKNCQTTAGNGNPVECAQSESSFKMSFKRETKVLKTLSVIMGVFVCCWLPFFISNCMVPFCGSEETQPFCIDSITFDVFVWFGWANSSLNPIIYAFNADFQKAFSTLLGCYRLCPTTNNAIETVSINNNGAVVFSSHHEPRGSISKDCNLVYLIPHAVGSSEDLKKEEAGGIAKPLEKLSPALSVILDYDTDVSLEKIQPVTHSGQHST

[3] = target: Muscarinic acetylcholine receptor; test: Inhibition of [3H]- QNB binding to rat cortex muscarinic receptor
Adrenergic receptor beta = Adrenergic receptor beta (Rattus norvegicus, UniProt P18090+P10608+P26255); test: Inhibition of [3H]DHA binding to rat cortex Beta receptor
[4] = target: 5-hydroxytryptamine receptor 7 (Rattus norvegicus) (UniProt P32305); test: Stimulation of cAMP production in CHO cells expressing rat 5-hydroxytryptamine 7 receptor; assay type: functional, cell-based
Chain of 5-hydroxytryptamine receptor 7 (Rattus norvegicus) (P32305 whole entry): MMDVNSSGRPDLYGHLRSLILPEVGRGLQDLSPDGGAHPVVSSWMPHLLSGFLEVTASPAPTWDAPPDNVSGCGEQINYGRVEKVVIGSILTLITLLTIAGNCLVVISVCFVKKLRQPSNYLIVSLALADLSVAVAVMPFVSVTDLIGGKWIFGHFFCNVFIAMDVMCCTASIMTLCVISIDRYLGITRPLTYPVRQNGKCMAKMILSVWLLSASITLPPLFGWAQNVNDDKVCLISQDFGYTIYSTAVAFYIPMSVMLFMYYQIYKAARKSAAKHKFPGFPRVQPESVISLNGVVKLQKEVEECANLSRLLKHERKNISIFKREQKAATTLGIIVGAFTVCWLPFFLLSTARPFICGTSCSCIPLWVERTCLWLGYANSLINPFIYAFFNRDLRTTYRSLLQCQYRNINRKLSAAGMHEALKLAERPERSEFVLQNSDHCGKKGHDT
How it was run: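 cAMP production in CHO cells expressing rat 5-HT7 receptor. Efficacy is expressed as percent of the 5-HT-stimulated production.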

[5] = target: T2, 5-hydroxytryptamine receptor 7 (Rattus norvegicus, UniProt P32305); test: Inhibition of [3H]5-HT binding to rat 5-HT7 receptor
T2 sequence (P32305 whole entry): as above
How it was run: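 Displacement of [3H]-5-HT from rat 5-HT7 receptor expressed in CHO or Sf9 cells.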

[6] = target: T2, 5-hydroxytryptamine receptor 7; test: Inhibition of [3H]-5-HT binding to rat 5-hydroxytryptamine 7 receptor
How it was run: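 Rat 5-HT7 receptor expressed in CHO or Sf9 cells; [3H]-5-HT radioligand displacement.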

[7] = target: T3, 5-hydroxytryptamine receptor 1A (Rattus norvegicus, UniProt P19327); test: Inhibition of [3H]8-OH-DPAT binding to rat 5-hydroxytryptamine 1A receptor
T3 sequence (P19327 whole entry): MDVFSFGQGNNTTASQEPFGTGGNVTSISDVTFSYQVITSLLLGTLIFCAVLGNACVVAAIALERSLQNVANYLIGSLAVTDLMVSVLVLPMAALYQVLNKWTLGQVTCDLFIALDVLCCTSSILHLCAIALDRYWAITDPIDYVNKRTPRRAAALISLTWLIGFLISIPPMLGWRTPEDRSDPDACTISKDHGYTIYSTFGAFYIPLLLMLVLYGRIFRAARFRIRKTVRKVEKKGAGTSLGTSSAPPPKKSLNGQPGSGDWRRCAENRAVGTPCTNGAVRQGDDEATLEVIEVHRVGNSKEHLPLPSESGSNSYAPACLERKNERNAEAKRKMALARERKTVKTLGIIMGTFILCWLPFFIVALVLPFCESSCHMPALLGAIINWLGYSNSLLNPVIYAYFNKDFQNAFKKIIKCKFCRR
How it was run: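 Radioligand [3H]-8-OH-DPAT; receptor source either CHO cells expressing human 5-HT1A or rat hippocampal cells.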

[8] = target: T4, 5-hydroxytryptamine receptor 1A (Homo sapiens, UniProt P08908); test: Inhibition of [3H]8-OH-DPAT binding to human 5-HT1A receptor
T4 sequence (P08908 whole entry): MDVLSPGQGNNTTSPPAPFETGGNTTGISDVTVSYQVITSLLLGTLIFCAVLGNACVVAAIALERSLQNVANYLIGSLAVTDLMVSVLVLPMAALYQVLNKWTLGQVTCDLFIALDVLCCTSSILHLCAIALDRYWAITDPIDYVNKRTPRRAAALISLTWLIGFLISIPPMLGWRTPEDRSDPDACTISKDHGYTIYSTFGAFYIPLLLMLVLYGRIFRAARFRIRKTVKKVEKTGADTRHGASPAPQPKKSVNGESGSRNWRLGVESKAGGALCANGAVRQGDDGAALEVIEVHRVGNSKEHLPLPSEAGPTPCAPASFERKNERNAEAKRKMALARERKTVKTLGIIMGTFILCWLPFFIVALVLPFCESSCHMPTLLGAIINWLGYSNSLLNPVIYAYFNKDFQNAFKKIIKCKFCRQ
How it was run: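 Human 5-HT1A receptor expressed in CHO cells, labelled with [3H]-8-OH-DPAT.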

Chain of 5-hydroxytryptamine receptor 2A (P14842 whole entry): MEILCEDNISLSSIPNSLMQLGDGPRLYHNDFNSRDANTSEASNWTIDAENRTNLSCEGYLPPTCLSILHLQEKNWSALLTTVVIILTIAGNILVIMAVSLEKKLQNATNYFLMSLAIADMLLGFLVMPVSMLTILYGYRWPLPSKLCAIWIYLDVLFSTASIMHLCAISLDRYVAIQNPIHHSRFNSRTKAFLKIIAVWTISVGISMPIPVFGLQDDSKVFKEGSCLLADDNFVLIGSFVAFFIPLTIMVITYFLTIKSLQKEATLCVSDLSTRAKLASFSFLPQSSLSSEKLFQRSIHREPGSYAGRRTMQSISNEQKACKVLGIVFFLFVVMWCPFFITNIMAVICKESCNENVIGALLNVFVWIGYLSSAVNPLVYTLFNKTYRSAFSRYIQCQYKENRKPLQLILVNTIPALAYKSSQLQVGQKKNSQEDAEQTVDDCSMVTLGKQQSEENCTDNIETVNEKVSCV

Row | SMILES | Ki [1] [nM] | Ki [2] [nM] | Ki (D(1A) dopamine receptor) [nM] | Ki [3] [nM] | Ki (Adrenergic receptor beta) [nM] | Efficacy [4] [%] | Ki [5] [nM] | Ki [6] [nM] | Ki [7] [nM] | Ki [8] [nM]
1 | COc1cccc(OC)c1-c1cccc2c1CC[C@H](N(C)C)C2 | 1340 | 188 | > 1000 | > 1000 | > 1000 | < 10 | 2.55 | 2.55 | 1420 | 1420
2 | CCCN(CCC)[C@H]1CCc2c(cccc2-c2c(OC)cccc2OC)C1 | 1450 | 2090 | > 1000 | > 1000 | > 1000 | 100 | 7.9 | 7.9 | 347 | 347
